These results are taken from the array DNA melting data of Ke et al. (doi:10.1101/2024.01.08.574731).

The nature of series [1]: melting temperature; fluorescence melt of hairpins on a sequencing array, two-state fit, raised by 9.35 °C to match UV melts. Conditions: sodium 0.088 M. The method, boiled down: (§1)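 Cy3 fluorescence of library hairpins on a sequenced MiSeq flow cell, with annealed Cy3 and quencher oligos, was imaged in 50 mM Na-HEPES pH 8.0, 25 mM NaCl in 2.5 °C steps up to 60 °C. Signals were normalised to pre-quench Cy3 and to control variants. Melting temperature and folding enthalpy came from bootstrapped two-state fits, inverse-variance combined over four replicates. Fitted temperatures were raised by 9.35 °C to match UV melts.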

A short description of series [2]: folding enthalpy; higher = less favourable; fluorescence melt of hairpins on a sequencing array, two-state fit. Particulars: sodium 0.088 M. The method, boiled down:
as §1

For GCTAAGGAAACTTAGC ((((((....)))))), the Tm in series [1] was determined as 52 °C. For the same sequence, in series [2], the folding enthalpy is -24.6 kcal/mol.
As for GCTAAGGCGAAAGCCAGC (((..(((....)))))), the Tm in series [1] was determined as 48.6 °C. Also, the folding enthalpy in series [2] is -16 kcal/mol.
With GCTACACGAAAGTGGAGC (((.(((....))).))), the Tm in series [1] came out at 67 °C. Further, the folding enthalpy in series [2] was -43.5 kcal/mol.
In the same order, the values of GCTACAGGAAACCGTAGC (((((.(....).))))) are 47.7 °C and -31.6 kcal/mol.
In the same order, the values of GCTACAGGAAACTATAGC ((((.((....)).)))) are 31.7 °C and -12.1 kcal/mol.
On to GCTACCGAAAGGTAAGC ((((((....))).))), for which the Tm in series [1] stood at 53.2 °C. The folding enthalpy in series [2] is -35 kcal/mol.
For GCTACCGAAAGGTGAGC ((((((....))).))) the same measures were 51 °C and -23.3 kcal/mol.
Take GCTACCGAAAGGTGGAGC ((((((....)))..))): in series [1], the Tm worked out at 41.3 °C. Further, the folding enthalpy in series [2] is -15.3 kcal/mol.
Regarding GCTACCGAAAGGTGTAGC ((((((....)))..))), the Tm in series [1] was 47.1 °C. In series [2], the folding enthalpy was -21.7 kcal/mol.
For GCTACCGGAAACGATAGC ((((.((....)).)))) the same measures were 43.7 °C and -31.6 kcal/mol.
As for GCTACGCCGAAAGGCAGC (((..(((....)))))), the Tm in series [1] was found to be 42.3 °C. Moreover, the folding enthalpy in series [2] was -11.9 kcal/mol.
GCTACGCGAAAGCACAGC (((..((....))..))): in series [1], the Tm was 46.5 °C. Moreover, the folding enthalpy in series [2] was -21.2 kcal/mol.
For GCTACGCGAAAGCGTCGC ((.((((....)))).)) the same measures were 57.7 °C and -19.3 kcal/mol.
Turning to GCTACGCGAAAGCGTTGC ((.((((....)))).)), the Tm in series [1] was 65 °C. In series [2], the folding enthalpy is -27.2 kcal/mol.
For GCTACGGGAAACCGTAGC (((((((....))))))) the same measures were 68.8 °C and -38.1 kcal/mol.
For GCTACGGGAAACTGTAGC (((((.(....).))))) the same measures were 52.1 °C and -48.3 kcal/mol.
On to GCTACGGGAAACTGTGGC ((.((.(....).)).)), for which the Tm in series [1] was determined as 41.1 °C. In addition, the folding enthalpy in series [2] is -30.7 kcal/mol.
In the same order, the values of GCTACTACGAAAGTAAGC (((..(((....)))))) are 29.5 °C and -13.6 kcal/mol.
On to GCTAGAGAAATCTAGC ((((((....)))))), for which the Tm in series [1] was determined as 50.3 °C. For the same sequence, in series [2], the folding enthalpy is -30.4 kcal/mol.
In the same order, the values of GCTAGAGGAAACTCTGGC ((.((((....)))).)) are 48 °C and -37.9 kcal/mol.
For GCTAGCACGAAAGTGAGC (((..(((....)))))) the same measures were 35.1 °C and -17.4 kcal/mol.
For GCTAGCCCGAAAGGGAGC (((..(((....)))))) the same measures were 37.8 °C and -14.3 kcal/mol.
On to GCTAGCGAAAGCTCTAGC ((((((....)))..))), for which the Tm in series [1] stood at 38.5 °C. Also, the folding enthalpy in series [2] is -15.3 kcal/mol.
Turning to GCTAGCGAAAGCTGCAGC ((((((....)))..))), in series [1], the Tm was found to be 46 °C. Further, in series [2], the folding enthalpy is -13.2 kcal/mol.
GCTAGCGAAAGCTTCAGC ((((((....)))..))): in series [1], the Tm came out at 39.1 °C. For the same sequence, the folding enthalpy in series [2] is -10.9 kcal/mol.
In the same order, the values of GCTAGCGAAAGCTTTAGC ((((((....)))..))) are 40.5 °C and -14 kcal/mol.
Consider GCTAGCGCGAAAGCGAGC (((..(((....)))))), for which the Tm in series [1] came to 44.9 °C. In addition, the folding enthalpy in series [2] was -12.9 kcal/mol.
In the same order, the values of GCTAGCGGAAACGCCAGC (((.(((....))).))) are 48.4 °C and -23.6 kcal/mol.
For GCTAGCGGAAACGCTAAC (.(((((....))))).) the same measures were 40 °C and -12.7 kcal/mol.
As to GCTAGGCGAAAGCATTGC ((.(.((....)).).)), in series [1], the Tm stood at 42.1 °C. For the same sequence, the folding enthalpy in series [2] is -19.2 kcal/mol.
Take GCTAGGCGAAAGCCAGGC ((..(((....)))..)): the Tm in series [1] came to 54.9 °C. Moreover, the folding enthalpy in series [2] was -16.8 kcal/mol.
Consider GCTAGGCGAAAGCCCAGC (((.(((....))).))), for which, in series [1], the Tm came out at 50.7 °C. Moreover, in series [2], the folding enthalpy is -23.7 kcal/mol.
For GCTAGGCGAAAGCGCAGC (((..((....))..))) the same measures were 39.6 °C and -15.8 kcal/mol.
As for GCTAGGCGAAAGCGTAGC ((((.((....)).)))), in series [1], the Tm is 62.8 °C. In addition, the folding enthalpy in series [2] was -33 kcal/mol.
As for GCTAGGCGAAAGCTCAGC (((..((....))..))), the Tm in series [1] was found to be 42.9 °C. The folding enthalpy in series [2] was -19.6 kcal/mol.
In the same order, the values of GCTAGGGCGAAAGCCAGC (((..(((....)))))) are 48 °C and -15 kcal/mol.
For GCTAGGGGAAACCCCAGC (((.(((....))).))), the Tm in series [1] was found to be 49.1 °C. The folding enthalpy in series [2] was -29.8 kcal/mol.
Turning to GCTAGTCCGAAAGGAAGC (((..(((....)))))), in series [1], the Tm was found to be 30 °C. Also, the folding enthalpy in series [2] is -16.1 kcal/mol.
With GCTAGTCGAAAGACAAGC (((.(((....))).))), the Tm in series [1] was found to be 51.8 °C. Besides, the folding enthalpy in series [2] is -34.7 kcal/mol.
With GCTAGTGGAAACATTGGC ((.(.((....)).).)), the Tm in series [1] stood at 28.2 °C. The folding enthalpy in series [2] is -10.7 kcal/mol.
Regarding GCTATAGGAAACCATAGC (((((.(....).))))), in series [1], the Tm worked out at 35.6 °C. Besides, the folding enthalpy in series [2] was -29.8 kcal/mol.
In the same order, the values of GCTATCCGAAAGGAAGC (((.(((....)))))) are 46 °C and -23.2 kcal/mol.
With GCTATCGAAAGATAAAGC ((((((....)))..))), in series [1], the Tm was found to be 33.6 °C. The folding enthalpy in series [2] was -23.9 kcal/mol.
Regarding GCTATCGAAAGATTTAGC ((((((....)))..))), the Tm in series [1] is 32.7 °C. For the same sequence, in series [2], the folding enthalpy was -19.9 kcal/mol.
For GCTATCGGAAACGATGGC ((.((((....)))).)) the same measures were 52.9 °C and -47.6 kcal/mol.
As for GCTATGCGAAAGCAGGGC ((..(((....)))..)), the Tm in series [1] worked out at 54.8 °C. Moreover, the folding enthalpy in series [2] is -22.2 kcal/mol.
Take GCTATGCGAAAGCATTGC ((.((((....)))).)): the Tm in series [1] stood at 60.3 °C. In addition, the folding enthalpy in series [2] was -30.2 kcal/mol.
With GCTATGCGAAAGCCTGGC ((.(.((....)).).)), the Tm in series [1] was 36.9 °C. The folding enthalpy in series [2] was -18.8 kcal/mol.
Take GCTATGCGAAAGCTGAGC (((..((....))..))): in series [1], the Tm stood at 47.4 °C. Moreover, the folding enthalpy in series [2] was -21.9 kcal/mol.
GCTATTCGAAAGAAAAGC (((.(((....))).))): the Tm in series [1] is 39.1 °C. Also, in series [2], the folding enthalpy was -27.9 kcal/mol.
GCTATTGGAAACAATAGC (((((((....))))))): the Tm in series [1] was found to be 56 °C. Besides, the folding enthalpy in series [2] was -47.7 kcal/mol.
In the same order, the values of GCTATTGGAAACAGTAGC ((((.((....)).)))) are 42.9 °C and -30 kcal/mol.
For GCTCAAACGAAAGTTAGC (((..(((....)))))) the same measures were 29.4 °C and -22.6 kcal/mol.
For GCTCAACGAAAGTTAAGC (((.(((....))).))) the same measures were 42 °C and -26.4 kcal/mol.
On to GCTCAAGAAATTGAGC ((((((....)))))), for which the Tm in series [1] turned out to be 55.3 °C. In addition, the folding enthalpy in series [2] is -34.1 kcal/mol.
Regarding GCTCAAGGAAACTCGAGC ((((.((....)).)))), the Tm in series [1] turned out to be 38.3 °C. In series [2], the folding enthalpy is -30.5 kcal/mol.
In the same order, the values of GCTCAATCGAAAGATAGC (((..(((....)))))) are 31.9 °C and -11.6 kcal/mol.
For GCTCACCCGAAAGGGAGC (((..(((....)))))) the same measures were 50.2 °C and -19.4 kcal/mol.
For GCTCACCGAAAGGTAAGC (((.(((....))).))) the same measures were 48.6 °C and -29.1 kcal/mol.
In the case of GCTCACGAAAGTGACAGC ((((((....)))..))), the Tm in series [1] amounted to 43.2 °C. Also, the folding enthalpy in series [2] was -14.8 kcal/mol.
In the same order, the values of GCTCACGAAAGTGTCAGC ((((((....)))..))) are 37.4 °C and -17.4 kcal/mol.
Take GCTCACGAAAGTGTGAGC ((((((....)))..))): the Tm in series [1] was found to be 55.8 °C. For the same sequence, the folding enthalpy in series [2] was -34 kcal/mol.
For GCTCACGCGAAAGCGAGC (((..(((....)))))) the same measures were 47.8 °C and -15.1 kcal/mol.
For GCTCACGGAAACGCGAGC ((((.((....)).)))) the same measures were 53.4 °C and -51.9 kcal/mol.
In the same order, the values of GCTCACTCGAAAGAGAGC (((..(((....)))))) are 41.6 °C and -25.1 kcal/mol.
With GCTCAGCGAAAGCGAAGC (((..((....))..))), the Tm in series [1] came to 43.3 °C. The folding enthalpy in series [2] was -18.5 kcal/mol.
GCTCAGCGAAAGCGGGGC ((.(.((....)).).)): in series [1], the Tm is 59.9 °C. Moreover, the folding enthalpy in series [2] was -25.5 kcal/mol.
With GCTCAGCGAAAGCGTAGC (((..((....))..))), the Tm in series [1] was determined as 49.7 °C. In addition, in series [2], the folding enthalpy is -18.1 kcal/mol.
In the same order, the values of GCTCAGCGAAAGCTAAGC (((.(((....))).))) are 46.7 °C and -40.3 kcal/mol.
As to GCTCAGCGAAAGCTACGC ((..(((....)))..)), the Tm in series [1] came to 35 °C. Also, the folding enthalpy in series [2] was -11.4 kcal/mol.
In the same order, the values of GCTCAGCGAAAGCTATGC ((..(((....)))..)) are 36.4 °C and -12.6 kcal/mol.
In the same order, the values of GCTCAGGGAAACCCGAGC ((((.((....)).)))) are 51.3 °C and -35.8 kcal/mol.
For GCTCAGGGAAACTTGGGC ((.((.(....).)).)) the same measures were 35.3 °C and -20.6 kcal/mol.
